Laboratory results: ChEMBL document CHEMBL4765301, “Discovery of novel TNNI3K inhibitor suppresses pyroptosis and apoptosis in murine myocardial infarction injury” (Eur J Med Chem, 2020)
Calls of active or inactive are those of the source. The calls are words filed in the database; no cut-off is given here.

Key:
Mus musculus [1] = experiment: Cardioprotective activity in C57BL/6 mouse model of myocardial infarction assessed as reduction in left ventricular inflammatory cells at 25 mg/kg, ip administered for 28 days and measured on day 28 by H and E staining based fluorescence microscopy; assay type: functional, organism-based; conditions: time 28.0 day
How it was run: (§1)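 MI made in male C57BL/6 mice (5-6 weeks) by permanent LAD ligation under ip ketamine (100mg/kg)/xylazine (10mg/kg), ventilated. Groups: sham, saline (NS), inhibitor 25 mg/kg ip every two days, n=4. Hearts examined after 28 days; TTC, Masson's trichrome and H&E staining of sections for infarct, collagen/scar, LV inflammatory cells and dilatation.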

H9c2 [2] = experiment: Inhibition of OGD-induced apoptosis in rat H9c2 cells assessed as viable cells at 1 uM incubated for 24 hrs by annexinV-FITC and PI staining based flow cytometry analysis (reference value: 85 %); assay type: functional
H9c2 [3] = experiment: Inhibition of OGD-induced apoptosis in rat H9c2 cells assessed as early apoptotic cells at 1 uM incubated for 24 hrs by annexinV-FITC and PI staining based flow cytometry analysis (reference value: 3.53 %); assay type: functional
[4] = molecular target: T1, Serine/threonine-protein kinase TNNI3K (Homo sapiens, UniProt Q59H18); experiment: Inhibition of TNNI3K (unknown origin) using biotinylated CTnI as substrate by HTRF analysis
T1 sequence (Q59H18 whole entry): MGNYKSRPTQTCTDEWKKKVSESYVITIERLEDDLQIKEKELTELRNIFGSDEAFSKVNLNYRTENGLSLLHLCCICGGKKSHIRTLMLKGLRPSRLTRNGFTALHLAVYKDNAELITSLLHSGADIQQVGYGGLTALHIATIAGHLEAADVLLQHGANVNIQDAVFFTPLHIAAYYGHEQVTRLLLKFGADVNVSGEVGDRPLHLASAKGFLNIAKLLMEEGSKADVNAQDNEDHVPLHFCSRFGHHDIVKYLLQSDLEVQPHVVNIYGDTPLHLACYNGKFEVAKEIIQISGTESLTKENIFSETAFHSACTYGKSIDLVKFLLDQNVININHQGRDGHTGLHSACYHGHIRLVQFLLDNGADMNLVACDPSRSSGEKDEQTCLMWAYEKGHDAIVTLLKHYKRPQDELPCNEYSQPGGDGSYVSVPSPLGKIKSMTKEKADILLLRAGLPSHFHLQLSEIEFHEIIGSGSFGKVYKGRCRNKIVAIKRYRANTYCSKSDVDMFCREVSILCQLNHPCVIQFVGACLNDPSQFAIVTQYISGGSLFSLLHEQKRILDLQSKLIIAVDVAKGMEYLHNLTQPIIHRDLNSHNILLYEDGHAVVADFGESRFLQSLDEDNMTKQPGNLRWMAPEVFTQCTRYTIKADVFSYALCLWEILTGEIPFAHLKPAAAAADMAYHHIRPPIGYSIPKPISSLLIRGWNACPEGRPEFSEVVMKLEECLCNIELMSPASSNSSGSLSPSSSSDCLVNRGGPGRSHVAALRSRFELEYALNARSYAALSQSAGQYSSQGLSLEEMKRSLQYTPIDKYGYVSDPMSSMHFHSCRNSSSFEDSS
How it was run: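 TNNI3K was assayed by HTRF using a GST-tagged TNNI3K kinase domain and a biotinylated cardiac troponin I substrate peptide, followed by the two HTRF detection reagents. Compounds were screened at 1.0 µM, then IC50s were determined.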

[5] = molecular target: Epidermal growth factor receptor (Homo sapiens) (UniProt P00533); experiment: Inhibition of recombinant human EGFR (696 to end residues) assessed as residual activity at 1 uM using poly(Glu, Tyr) 4:1 as substrate incubated for 40 mins by [gamma-33P]-ATP scintillation counting based radiometry assay relative to control
Chain of Epidermal growth factor receptor (Homo sapiens) (P00533 whole entry): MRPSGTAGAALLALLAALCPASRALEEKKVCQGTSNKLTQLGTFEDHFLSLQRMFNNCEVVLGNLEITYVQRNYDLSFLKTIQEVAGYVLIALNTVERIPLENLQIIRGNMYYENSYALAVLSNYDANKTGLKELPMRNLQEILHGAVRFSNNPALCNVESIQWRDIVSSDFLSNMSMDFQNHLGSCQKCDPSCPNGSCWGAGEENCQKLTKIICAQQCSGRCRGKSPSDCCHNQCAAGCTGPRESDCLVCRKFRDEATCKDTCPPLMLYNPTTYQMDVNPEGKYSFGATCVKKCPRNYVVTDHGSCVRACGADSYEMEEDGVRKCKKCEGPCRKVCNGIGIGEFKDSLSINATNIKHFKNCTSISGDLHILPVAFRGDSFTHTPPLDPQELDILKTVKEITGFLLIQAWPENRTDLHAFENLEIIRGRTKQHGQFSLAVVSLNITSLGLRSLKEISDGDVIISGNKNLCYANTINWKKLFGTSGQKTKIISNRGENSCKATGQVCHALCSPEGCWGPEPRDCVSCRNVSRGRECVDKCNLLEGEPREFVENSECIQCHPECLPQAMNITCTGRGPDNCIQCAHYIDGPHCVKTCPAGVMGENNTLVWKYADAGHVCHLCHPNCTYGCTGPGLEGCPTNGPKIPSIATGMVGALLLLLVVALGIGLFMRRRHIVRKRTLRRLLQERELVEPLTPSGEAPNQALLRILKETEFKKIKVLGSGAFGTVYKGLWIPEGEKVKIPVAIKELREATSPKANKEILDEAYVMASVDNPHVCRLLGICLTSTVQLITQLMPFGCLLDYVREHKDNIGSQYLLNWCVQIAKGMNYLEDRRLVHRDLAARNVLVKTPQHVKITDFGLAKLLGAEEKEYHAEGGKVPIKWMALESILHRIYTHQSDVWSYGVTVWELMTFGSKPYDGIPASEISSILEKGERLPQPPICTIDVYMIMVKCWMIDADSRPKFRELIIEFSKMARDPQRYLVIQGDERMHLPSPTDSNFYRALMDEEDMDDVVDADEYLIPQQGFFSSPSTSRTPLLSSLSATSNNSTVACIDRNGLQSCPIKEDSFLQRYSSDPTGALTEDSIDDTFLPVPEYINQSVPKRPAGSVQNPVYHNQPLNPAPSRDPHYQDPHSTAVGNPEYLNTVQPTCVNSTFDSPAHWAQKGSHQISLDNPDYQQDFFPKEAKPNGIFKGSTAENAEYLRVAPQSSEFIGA

Mus musculus [6] = experiment: Cardioprotective activity in C57BL/6 mouse model of myocardial infarction assessed as reduction in scar tissue at 25 mg/kg, ip administered for 28 days and measured on day 28 by masson staining based fluorescence microscopy; assay type: functional, organism-based; conditions: time 28.0 day; how it was run: as §1
H9c2 [7] = experiment: Inhibition of OGD-induced apoptosis in rat H9c2 cells assessed as early apoptotic cells at 0.5 uM incubated for 24 hrs by annexinV-FITC and PI staining based flow cytometry analysis (reference value: 3.53 %); assay type: functional
H9c2 [8] = experiment: Inhibition of OGD-induced apoptosis in rat H9c2 cells assessed as reduction in GSDMD activation at 0.5 to 1 uM by Western blot analysis; assay type: functional, cell-based; conditions: dose 0.5-1 µM
How it was run: (§2)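 H9c2 cells under OGD were treated with saline or 0.5 or 1.0 µM inhibitor. Cells were trypsinised, washed in cold PBS, lysed in RIPA with sonication and centrifuged 30 min. Total protein was quantified and separated by SDS-PAGE, then transferred to PVDF. Blots were probed with primary and secondary antibodies and detected by ECL.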

H9c2 [9] = experiment: Cytoprotective activity against OGD-induced cell death in rat H9c2 cells assessed as cell viability incubated for 24 hrs by LDH release assay; assay type: functional, cell-based; conditions: dose 0.5-1 µM
How it was run: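 OGD-exposed H9c2 cells were treated with 0.5 or 1.0 µM inhibitor for 24 h. LDH released into the culture medium was measured with a commercial LDH cytotoxicity kit.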

Mus musculus [10] = experiment: In vivo inhibition of TNNI3K in C57BL/6 mouse assessed as reduction in GSDMD at 25 mg/kg, ip administered for 28 days and measured on day 28 by immunohistochemical staining based fluorescence microscopy; assay type: functional, organism-based; conditions: time 28.0 day
How it was run: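 Male C57BL/6 mice (5-6 weeks) with LAD-ligation MI; sham, saline or 25 mg/kg ip every two days, n=4, 28 days. Heart sections given EDTA (pH 8.0) or citrate (pH 6.0) microwave antigen retrieval, then primary antibody 30-40 min at 37°C. Detection by HRP polymer secondary with DAB (IHC) or fluorescent secondary (IF). Positive cells were quantified.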

H9c2 [11] = experiment: Inhibition of OGD-induced apoptosis in rat H9c2 cells assessed as reduction in NLRP3 level at 0.5 to 1 uM by immunofluorescence staining based fluorescence microscopy; assay type: functional, cell-based; conditions: dose 0.5-1 µM
How it was run: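 In OGD-exposed H9c2 cells treated with 0.5 or 1.0 µM inhibitor, intracellular distribution and co-localisation of caspase-1 and NLRP3 were assessed by immunofluorescence microscopy.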

H9c2 [12] = experiment: Inhibition of OGD-induced apoptosis in rat H9c2 cells assessed as reduction in NLRP3 level at 0.5 to 1 uM by Western blot analysis; assay type: functional, cell-based; conditions: dose 0.5-1 µM; how it was run: as §2
Mus musculus [13] = experiment: Cardioprotective activity in C57BL/6 mouse model of myocardial infarction assessed as reduction in collagen deposition at 25 mg/kg, ip administered for 28 days and measured on day 28 by […] staining based fluorescence microscopy; assay type: functional, organism-based; conditions: time 28.0 day
How it was run: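 Male C57BL/6 mice (5-6 weeks); MI by permanent LAD ligation under ip ketamine (100mg/kg)/xylazine (10mg/kg) with ventilation; sham group operated without LAD occlusion. Post-MI mice randomised to sham, normal saline or inhibitor groups (n=4); 25 mg/kg given ip every two days. Hearts assessed after 28 days: TTC staining (infarct yellow-white, viable red), Masson's trichrome (blue collagen) and H&E.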

H9c2 [14] = experiment: Inhibition of OGD-induced apoptosis in rat H9c2 cells assessed as late apoptotic cells at 0.5 uM incubated for 24 hrs by annexinV-FITC and PI staining based flow cytometry analysis (reference value: 9 %); assay type: functional
H9c2 [15] = experiment: Inhibition of OGD-induced apoptosis in rat H9c2 cells assessed as reduction in caspase1 level at 0.5 to 1 uM by Western blot analysis; assay type: functional, cell-based; conditions: dose 0.5-1 µM; how it was run: as §2

CN(C)CCCN1CCc2c(sc3ncnc(Nc4ccc(N(C)C)c(NC(=O)c5ccco5)c4)c23)C1
Activity (Mus musculus [1]): Active | inhibition at 1 µM (H9c2 [2]): 90.7% | inhibition at 1 µM (H9c2 [3]): 3.17% | IC50 [4]: 240 nM | Activity [5]: 81% | Activity (Mus musculus [6]): Active | inhibition at 0.5 µM (H9c2 [7]): 3.59% | inhibition (H9c2 [8]): Active | Activity (H9c2 [9]): Dose-dependent effect | inhibition (Mus musculus [10]): Active | inhibition (H9c2 [11]): Active | inhibition (H9c2 [12]): Active | Activity (Mus musculus [13]): Active | inhibition at 0.5 µM (H9c2 [14]): 7.15% | inhibition (H9c2 [15]): inactive
